Experimental findings from ChEMBL document CHEMBL4152296, “Synthesis, biological evaluation and molecular modeling of novel azaspiro dihydrotriazines as influenza virus inhibitors targeting the host factor dihydrofolate reductase (DHFR)” (Eur J Med Chem, 2018) are described below.

One data set deals with Influenza A virus. Briefly: Antiviral activity against Influenza A virus (A/Puerto Rico/8/34(H1N1)) infected in MDCK cells assessed as protection against virus-induced reduction in cell viability after 3 to 6 days by MTS assay. It is filed as functional, organism-based. Particulars: A/Puerto Rico/8/1934(H1N1). The method in brief:
(§1)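 MDCK cells seeded at 9000/well and infected one day later (semiconfluent) with 100 CCID50 virus. Medium was FCS-free Ultra MDCK with 2 μg/mL TPCK-trypsin. Serial five-fold compound dilutions (top 100 μM) were added with the virus, followed by 3–6 days at 35 °C. MTS read-out gave % protection versus virus and mock controls. EC50 was interpolated from semi-log curves; mean of two or three experiments.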
For orientation: Tetrazolium dyes change colour on reduction, which living cells bring about.

The next data set deals with Influenza B virus. Briefly: Antiviral activity against Influenza B virus B/Ned/537/05 infected in MDCK cells assessed as protection against virus-induced reduction in cell viability after 3 to 6 days by MTS assay. The data set is classed as functional, organism-based. Conditions: B/Ned/537/05, MDCK. The method in brief:
as §1

Data set [1] is described as follows: Cytotoxicity against MDCK cells assessed as alterations in normal cell morphology measured after 3 to 6 days by microscopic analysis. It is filed as cell-based, Canis lupus familiaris. Conditions: dog. The method in brief:
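Uninfected MDCK cultures in FCS-free Ultra MDCK medium with trypsin received five-fold compound dilutions (up to […]) for 3–6 days at 35 °C. Microscopy scored morphology, and MCC was taken as the lowest concentration causing minimal rounding, shrinking or lysis.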

Another data set relates to MDCK. Briefly: Cytotoxicity against MDCK cells assessed as reduction in cell viability measured after 3 to 6 days by MTS assay. The data set is classed as cell-based, Canis lupus familiaris. Conditions: dog. The method in brief:
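Mock-infected MDCK plates were run in parallel (FCS-free Ultra MDCK medium with TPCK-trypsin) with serial five-fold dilutions up to […], 35 °C for 3–6 days. CC50 was interpolated from semi-log dose-response curves; mean of two or three experiments.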

For data set [2], the system named is Respiratory syncytial virus. Put plainly: Antiviral activity against Respiratory syncytial virus Long infected in human HeLa cells assessed as inhibition of virus-induced cytopathic effect after 3 to 6 days by MTS based microscopy. The data set is classed as functional, organism-based. (Protection from cytopathic effect is a common read-out in antiviral testing.)

Data set [3] is described as follows: Cytotoxicity against human HeLa cells assessed as alterations in normal cell morphology measured after 3 to 6 days by microscopic analysis. It is filed as cell-based. The method in brief: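 Mock-infected HeLa cultures in 2% FCS medium received serial five-fold dilutions […] for 3–6 days at 37 °C. MCC was the lowest concentration giving microscopically visible minimal change in cell morphology (rounding, shrinking, lysis).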

For the next data set, the system named is Vero. Put plainly: Cytotoxicity against African green monkey Vero cells assessed as reduction in cell viability measured after 3 to 6 days by MTS assay. It is filed as cell-based. Particulars: chlorocebus sabaeus.
In another data set the test system is Human alphaherpesvirus 1. Put plainly: Antiviral activity against Herpes simplex virus type 1 infected in human HEL299 cells assessed as inhibition of virus-induced cytopathic effect after 3 to 6 days by MTS assay. The data set is classed as functional, organism-based.
In another data set the test system is Human alphaherpesvirus 2. Put plainly: Antiviral activity against Herpes simplex virus type 2 infected in human HEL299 cells assessed as inhibition of virus-induced cytopathic effect after 3 to 6 days by MTS assay. It is filed as functional, organism-based.
The next data set concerns Vaccinia virus. Put plainly: Antiviral activity against Vaccinia virus infected in human HEL299 cells assessed as inhibition of virus-induced cytopathic effect after 3 to 6 days by MTS assay. The data set is classed as functional, organism-based. Conditions: Orthopoxvirus vaccinia.
The subject of a further data set is Human adenovirus 2. Briefly: Antiviral activity against Human adenovirus type 2 infected in human HEL299 cells assessed as inhibition of virus-induced cytopathic effect after 3 to 6 days by MTS assay. It is filed as functional, organism-based.
Data set [4] concerns Human immunodeficiency virus. Briefly: Antiviral activity against HIV. The data set is classed as functional, organism-based.
The subject of a further data set is Human coronavirus 229E. Briefly: Antiviral activity against Human coronavirus 229E infected in human HEL299 cells assessed as inhibition of virus-induced cytopathic effect after 3 to 6 days by MTS assay. The data set is classed as functional, organism-based.
A further data set has as its system Human respirovirus 3. Briefly: Antiviral activity against Parainfluenza virus 3 infected in African green monkey Vero cells assessed as inhibition of virus-induced cytopathic effect after 3 to 6 days by MTS assay. It is filed as functional, organism-based.
Data set [5] relates to Vesicular stomatitis virus. Put plainly: Antiviral activity against Vesicular stomatitis virus infected in human HEL299 cells assessed as inhibition of virus-induced cytopathic effect after 3 to 6 days by MTS assay. It is filed as functional, organism-based.
The next data set deals with Sindbis virus. Briefly: Antiviral activity against Sindbis virus infected in African green monkey Vero cells assessed as inhibition of virus-induced cytopathic effect after 3 to 6 days by MTS assay. It is filed as functional, organism-based.
Another data set deals with Yellow fever virus. Briefly: Antiviral activity against Yellow fever virus infected in African green monkey Vero cells assessed as inhibition of virus-induced cytopathic effect after 3 to 6 days by MTS assay. It is filed as functional, organism-based.
The next data set concerns Punta Toro virus. Briefly: Antiviral activity against Punta Toro virus infected in African green monkey Vero cells assessed as inhibition of virus-induced cytopathic effect after 3 to 6 days by MTS assay. The data set is classed as functional, organism-based.
In another data set the test system is Coxsackievirus B4. Briefly: Antiviral activity against Coxsackie B4 virus infected in human HeLa cells assessed as inhibition of virus-induced cytopathic effect after 3 to 6 days by MTS assay. The data set is classed as functional, organism-based.
Data set [6] has as its system Mammalian orthoreovirus 1. Put plainly: Antiviral activity against Reovirus-1 infected in African green monkey Vero cells assessed as inhibition of virus-induced cytopathic effect after 3 to 6 days by MTS assay. The data set is classed as functional, organism-based.

A word on the pEC50: it is the EC50 on a negative log10 scale, so that one unit is a factor of ten. What is called CC50 is the concentration that lowers cell viability or growth by half.

Structures are written as SMILES. pEC50: −log10 of the molar value. Active and inactive are the calls of the source. No cut-off for these calls is given here. Where only a bound is given, the exact number is not on record here.

For the compound `COCCN1C(N)=NC(N)=NC12CCN(C(=O)c1cccn1C)CC2`, the negative-log EC50 (pEC50) (in the data set on Influenza A virus; with Influenza B virus; in [2]) was less than 4.00 in each case. Further, the MCC in data set [1] and in [3] was more than 100 µM throughout. Further, the CC50 in the data set with MDCK was more than 100 µM. Also, the Activity entry in the data set on Vero is recorded as “Non-Toxic”. The outcome (with Human alphaherpesvirus 1; with Human alphaherpesvirus 2; in the data set on Vaccinia virus; in the data set on Human adenovirus 2; in data set [4]; in the data set with Human coronavirus 229E) was inactive. In addition, the outcome (in the data set with Human respirovirus 3; in data set [5]; in the data set on Sindbis virus; with Yellow fever virus; with Punta Toro virus; in the data set with Coxsackievirus B4) was inactive. Moreover, the outcome in data set [6] was inactive.
For `CC(C)(C)OC(=O)N1CCC2(CC1)N=C(N)N=C(N)N2c1cccc(Cl)c1`, the figures for the negative-log EC50 (pEC50) (in the data set on Influenza A virus; with Influenza B virus; in data set [2]) were 4.96, 4.62 and less than 4.00, respectively. Besides, the MCC was not below 20 µM in data set [1] and more than 100 µM in data set [3]. For the same compound, the CC50 with MDCK was more than 100 µM. For the same compound, the Activity entry in the data set with Vero is given as “Non-Toxic”. Moreover, the outcome (with Human alphaherpesvirus 1; in the data set on Human alphaherpesvirus 2; in the data set with Vaccinia virus; in the data set with Human adenovirus 2; in [4]; in the data set with Human coronavirus 229E) was inactive. Besides, the result (in the data set on Human respirovirus 3; in data set [5]; in the data set on Sindbis virus; in the data set with Yellow fever virus; in the data set on Punta Toro virus; with Coxsackievirus B4) was inactive. Moreover, the result in [6] was inactive.
For `COc1cccc(N2C(N)=NC(N)=NC23CCN(C(=O)OC(C)(C)C)CC3)c1`, the values for the negative logarithm of the EC50 (pEC50) (in the data set on Influenza A virus; in the data set with Influenza B virus; in data set [2]) were 4.06, 4.41 and less than 4.00, respectively. Also, the MCC is not below 100 µM in data set [1] and more than 100 µM in data set [3]. For the same compound, the CC50 with MDCK was more than 100 µM. Besides, the Activity entry in the data set on Vero is “Non-Toxic”. For the same compound, the result (with Human alphaherpesvirus 1; with Human alphaherpesvirus 2; in the data set on Vaccinia virus; in the data set with Human adenovirus 2; in [4]; in the data set with Human coronavirus 229E) was inactive. In addition, the result (in the data set with Human respirovirus 3; in [5]; in the data set on Sindbis virus; in the data set on Yellow fever virus; with Punta Toro virus; in the data set on Coxsackievirus B4) was inactive. For the same compound, the outcome in data set [6] was inactive.
For `COCCN1C(N)=NC(N)=NC12CCN(C(=O)C1CC1)CC2`, the pEC50 (in the data set on Influenza A virus; in the data set with Influenza B virus; in [2]) was less than 4.00 throughout. Further, the MCC in data set [1] and in [3] was more than 100 µM in each case. In addition, in the data set on MDCK, the CC50 was more than 100 µM. In addition, in the data set with Vero, the Activity entry is on record as “Non-Toxic”. The outcome (with Human alphaherpesvirus 1; with Human alphaherpesvirus 2; in the data set on Vaccinia virus; in the data set with Human adenovirus 2; in data set [4]; in the data set with Human coronavirus 229E) was inactive. The result (with Human respirovirus 3; in data set [5]; with Sindbis virus; in the data set on Yellow fever virus; in the data set with Punta Toro virus; in the data set on Coxsackievirus B4) was inactive. For the same compound, the result in data set [6] was inactive.
For `CCCN1C(N)=NC(N)=NC12CCN(C(=O)C1CC1)CC2`, the pEC50 (with Influenza A virus; in the data set on Influenza B virus; in [2]) was less than 4.00 throughout. Besides, the MCC in data set [1] and in [3] was more than 100 µM throughout. The CC50 in the data set with MDCK is more than 100 µM. Further, the Activity result in the data set with Vero was “Non-Toxic”. In addition, the outcome (with Human alphaherpesvirus 1; in the data set with Human alphaherpesvirus 2; in the data set with Vaccinia virus; in the data set with Human adenovirus 2; in data set [4]; in the data set on Human coronavirus 229E) was inactive. Moreover, the outcome (in the data set on Human respirovirus 3; in data set [5]; in the data set with Sindbis virus; in the data set with Yellow fever virus; in the data set with Punta Toro virus; in the data set on Coxsackievirus B4) was inactive. Further, the outcome in [6] was inactive.
As to `NC(=O)c1ncn([C@@H]2O[C@H](CO)[C@@H](O)[C@H]2O)n1` [RIBAVIRIN], the pEC50 with Influenza A virus is 4.96; in the data set on Influenza B virus it was 5.49. Further, the MCC was not below 20 µM in [1] and more than 250 µM in data set [3].
In the case of `COCCN1C(N)=NC(N)=NC12CCN(C(=O)NC1CCC(C)CC1)CC2` (stereo unspecified), the pEC50 (in the data set on Influenza A virus; in the data set on Influenza B virus; in data set [2]) was less than 4.00 in each case. Further, the MCC in [1] and in data set [3] was more than 100 µM in each case. Besides, the CC50 in the data set with MDCK was more than 100 µM. Besides, in the data set with Vero, the Activity entry is “Non-Toxic”. Also, the result (with Human alphaherpesvirus 1; in the data set on Human alphaherpesvirus 2; with Vaccinia virus; in the data set with Human adenovirus 2; in data set [4]; in the data set on Human coronavirus 229E) was inactive. Moreover, the result (with Human respirovirus 3; in [5]; in the data set on Sindbis virus; in the data set with Yellow fever virus; in the data set with Punta Toro virus; in the data set on Coxsackievirus B4) was inactive. Further, in data set [6], the result was inactive.
Take `CC(C)(C)OC(=O)N1CCC2(CC1)N=C(N)N=C(N)N2Cc1cccc(Cl)c1`: the pEC50 (with Influenza A virus; in the data set with Influenza B virus; in data set [2]) was less than 4.00 throughout. Moreover, the MCC in data set [1] and in data set [3] was more than 100 µM in each case. The half-maximal cytotoxic concentration (CC50) in the data set on MDCK was more than 100 µM. In the data set on Vero, the Activity result is listed as “Non-Toxic”. For the same compound, the result (in the data set on Human alphaherpesvirus 1; in the data set with Human alphaherpesvirus 2; with Vaccinia virus; in the data set on Human adenovirus 2; in [4]; in the data set on Human coronavirus 229E) was inactive. Moreover, the result (with Human respirovirus 3; in data set [5]; with Sindbis virus; in the data set on Yellow fever virus; with Punta Toro virus; in the data set with Coxsackievirus B4) was inactive. Moreover, the outcome in data set [6] was inactive.
On to `CC(=O)N[C@H]1[C@H]([C@H](O)[C@H](O)CO)OC(C(=O)O)=C[C@@H]1N=C(N)N` [ZANAMIVIR], for which the pEC50 in the data set on Influenza A virus was 5.89; with Influenza B virus it was 6.85. Further, in data set [1], the MCC is more than 100 µM. For the same compound, the CC50 with MDCK is more than 100 µM.
Turning to `CC(N)C12CC3CC(CC(C3)C1)C2` (stereo unspecified) [RIMANTADINE], the pEC50 is 4.55 in the data set on Influenza A virus and less than 3.30 in the data set on Influenza B virus. The MCC in [1] is not below 500 µM. The CC50 in the data set on MDCK is more than 500 µM.
For `NC12CC3CC(CC(C3)C1)C2` [AMANTADINE] the same measures were 4.59, less than 3.30, more than 500 µM and more than 500 µM.
